Reference: ChEMBL document CHEMBL4038327, “Inhibitory Kappa B Kinase α (IKKα) Inhibitors That Recapitulate Their Selectivity in Cells against Isoform-Related Biomarkers” (J Med Chem, 2017)
pIC50, pKi: −log10 of the molar value.

Tests used:
[1] = target: T1, Inhibitor of nuclear factor kappa-B kinase subunit alpha (Homo sapiens, UniProt O15111); experiment: (§1) Inhibition of IKKalpha in human U2OS cells assessed as decrease in FCS induced p100 phosphorylation at ser866/870 residues preincubated for 1 hr followed by FCS stimulation for 4 hrs by Western blot analysis; assay type: cell-based
T1 sequence (O15111 whole entry): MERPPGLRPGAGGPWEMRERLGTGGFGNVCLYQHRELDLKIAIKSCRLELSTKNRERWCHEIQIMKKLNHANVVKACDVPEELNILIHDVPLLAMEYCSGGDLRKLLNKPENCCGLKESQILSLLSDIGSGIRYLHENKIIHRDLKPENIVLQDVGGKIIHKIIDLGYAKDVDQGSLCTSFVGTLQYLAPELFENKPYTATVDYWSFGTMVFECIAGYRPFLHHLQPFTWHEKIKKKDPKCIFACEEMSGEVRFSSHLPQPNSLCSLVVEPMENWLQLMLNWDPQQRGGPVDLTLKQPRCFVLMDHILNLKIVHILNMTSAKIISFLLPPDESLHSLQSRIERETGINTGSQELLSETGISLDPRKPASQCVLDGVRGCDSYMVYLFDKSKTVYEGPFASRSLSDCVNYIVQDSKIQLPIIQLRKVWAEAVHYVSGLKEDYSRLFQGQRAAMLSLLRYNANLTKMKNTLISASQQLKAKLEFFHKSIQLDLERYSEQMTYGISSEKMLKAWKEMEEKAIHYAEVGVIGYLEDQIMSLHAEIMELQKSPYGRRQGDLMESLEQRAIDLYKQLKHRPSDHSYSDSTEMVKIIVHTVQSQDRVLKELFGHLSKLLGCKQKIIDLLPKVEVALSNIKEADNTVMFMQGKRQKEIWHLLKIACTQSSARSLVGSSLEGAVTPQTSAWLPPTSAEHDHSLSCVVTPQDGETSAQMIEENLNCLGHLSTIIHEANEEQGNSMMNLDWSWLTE
Outline: (§2)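 U2OS cells were grown in McCoy's 5A medium at 37 °C under 5% CO2 and made quiescent by 24 h serum deprivation. They were then pretreated with compound before agonist stimulation in serum-free medium. Phospho-p100, IκBα levels and phospho-p65 (Ser536) were assessed by Western blot.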

[2] = target: T2, Inhibitor of nuclear factor kappa-B kinase subunit alpha (Homo sapiens) (UniProt O15111); experiment: as §1; assay type: cell-based; outline: as §2
T2 sequence (whole entry): T1 sequence (O15111 whole entry)

[3] = target: T3, Inhibitor of nuclear factor kappa-B kinase subunit alpha (Mus musculus) (UniProt Q60680); experiment: Inhibition of IKKalpha in IKKbeta knockout mouse embryonic fibroblast cells harboring Adv.NF-kB.luc assessed as IL-1beta induced NF-kB transcriptional activation at 100 uM pretreated for 1 hr followed by IL-1beta stimulation for 6 hrs by luciferase reporter gene assay relative to control; set-up: scale not given: the % may be the effect or the level left
T3 sequence (whole entry): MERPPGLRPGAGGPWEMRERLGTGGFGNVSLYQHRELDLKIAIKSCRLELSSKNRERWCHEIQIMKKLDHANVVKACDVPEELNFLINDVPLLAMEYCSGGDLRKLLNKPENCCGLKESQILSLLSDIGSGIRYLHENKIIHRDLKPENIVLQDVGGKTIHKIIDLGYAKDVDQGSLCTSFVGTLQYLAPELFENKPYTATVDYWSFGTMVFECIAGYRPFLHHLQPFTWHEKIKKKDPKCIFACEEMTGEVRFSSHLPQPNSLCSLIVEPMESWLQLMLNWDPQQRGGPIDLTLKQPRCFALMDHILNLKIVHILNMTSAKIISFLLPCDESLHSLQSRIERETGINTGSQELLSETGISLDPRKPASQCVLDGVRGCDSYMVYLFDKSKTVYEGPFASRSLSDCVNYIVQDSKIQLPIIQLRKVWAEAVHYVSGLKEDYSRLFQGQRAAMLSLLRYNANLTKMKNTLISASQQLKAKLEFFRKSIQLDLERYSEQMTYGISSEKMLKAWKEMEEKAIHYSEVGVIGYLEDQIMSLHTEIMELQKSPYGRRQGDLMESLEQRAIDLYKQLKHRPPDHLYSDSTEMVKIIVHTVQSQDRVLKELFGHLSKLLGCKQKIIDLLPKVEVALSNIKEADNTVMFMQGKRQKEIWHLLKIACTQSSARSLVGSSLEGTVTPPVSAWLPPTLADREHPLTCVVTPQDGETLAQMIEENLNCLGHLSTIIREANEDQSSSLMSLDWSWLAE
Outline: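 IKKβ knockout MEFs infected with Adv.NF-kB.luc (up to 300 pfu/cell, 24 h, 10% DMEM), replated and serum-starved 24 h. Pretreated 1 h with compound, then IL-1β (10 ng/mL) for 6 h. Lysis buffer contained 0.2 mM luciferin, and luminescence was read as RLU. Results are expressed as % of IL-1β + DMSO stimulation.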

[4] = target: T4, Inhibitor of nuclear factor kappa-B kinase subunit beta (Homo sapiens, UniProt O14920); experiment: Inhibition of IKKbeta in human U2OS cells assessed as TNFalpha induced IkBalpha degradation at 100 uM preincubated for 1 hr followed by TNFalpha stimulation for 30 mins by Western blot analysis; assay type: cell-based; details: 0.5 h; outline: as §2
T4 sequence (O14920 whole entry): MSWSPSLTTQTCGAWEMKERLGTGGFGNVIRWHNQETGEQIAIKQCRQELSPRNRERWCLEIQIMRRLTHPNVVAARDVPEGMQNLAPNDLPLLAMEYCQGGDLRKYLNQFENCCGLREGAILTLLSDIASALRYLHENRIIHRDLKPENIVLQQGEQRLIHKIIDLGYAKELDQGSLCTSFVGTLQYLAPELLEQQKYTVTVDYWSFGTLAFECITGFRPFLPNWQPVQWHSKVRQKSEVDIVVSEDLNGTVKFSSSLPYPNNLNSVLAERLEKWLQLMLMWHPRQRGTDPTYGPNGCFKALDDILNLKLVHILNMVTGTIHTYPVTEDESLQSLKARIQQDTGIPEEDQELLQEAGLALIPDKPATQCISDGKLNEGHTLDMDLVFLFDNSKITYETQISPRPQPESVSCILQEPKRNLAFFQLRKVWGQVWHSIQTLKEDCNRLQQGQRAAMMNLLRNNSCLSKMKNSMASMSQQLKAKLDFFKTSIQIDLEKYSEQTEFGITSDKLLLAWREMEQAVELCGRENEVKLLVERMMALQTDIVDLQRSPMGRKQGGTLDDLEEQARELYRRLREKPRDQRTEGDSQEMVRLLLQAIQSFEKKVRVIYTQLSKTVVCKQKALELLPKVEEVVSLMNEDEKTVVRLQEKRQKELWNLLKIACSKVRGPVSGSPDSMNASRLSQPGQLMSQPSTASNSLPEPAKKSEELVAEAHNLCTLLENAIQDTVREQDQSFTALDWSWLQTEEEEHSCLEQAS

[5] = target: T1, Inhibitor of nuclear factor kappa-B kinase subunit alpha; experiment: Inhibition of recombinant human N-terminal GST-tagged IKKalpha (1 to 745 residues) expressed in baculovirus expression system using biotinylated IkBalpha as substrate after 60 mins by DELFIA
[6] = target: T4, Inhibitor of nuclear factor kappa-B kinase subunit beta; experiment: Inhibition of IKKbeta in human U2OS cells assessed as decrease in TNFalpha induced p65 phosphorylation at ser536 residues at 100 uM preincubated for 1 hr followed by TNFalpha stimulation for 30 mins by Western blot analysis; assay type: cell-based; details: 0.5 h; outline: as §2
[7] = target: T4, Inhibitor of nuclear factor kappa-B kinase subunit beta; experiment: Inhibition of recombinant full length human IKKbeta expressed in baculovirus infected sf9 insect cells using biotinylated IkBalpha as substrate after 60 mins by DELFIA
Outline: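 Recombinant IKKβ (37 nM) was incubated with biotinylated IκB-α (Ser32) peptide (0.375 μM) and 40 μM ATP in Tris-HCl pH 7.5 with MgCl2, EDTA, DTT and BSA for 60 min at 30 °C. The reaction was quenched with EDTA and captured on streptavidin. Detection used anti-phospho-IκBα (Ser32/36) mAb plus Eu-anti-mouse IgG, read by time-resolved fluorescence (340/615 nm). Apparent Ki was obtained via Cheng–Prusoff, n=3.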

| pKi [5] | pKi [7] | Compound | further results |
| --- | --- | --- | --- |
| 6.19 | 5.64 | N#Cc1c[nH]c2nc(N)nc(-c3ccc(CO)cc3)c12 | pIC50 [1]: 4.72 to 4.86; inhibition [2]: Dose-dependent effect; Activity [3]: 18.8%; inhibition (INH) [4]: Not Active; inhibition (INH) [6]: Not Active |
| < 4.52 | < 4.52 | NC(=O)c1c[nH]c2nc(N)nc(N[C@H]3CC[C@H](O)CC3)c12 |  |
| 4.80 | < 4.52 | N#Cc1c[nH]c2nc(N)nc(NCC3CC3)c12 |  |
| 5.28 | 5.23 | N#Cc1c[nH]c2nc(N)nc(N3CCC(S(N)(=O)=O)CC3)c12 |  |
| 5.77 | 6.40 | CNS(=O)(=O)c1ccc(-c2nc(N)nc3[nH]cc(C#N)c23)cc1 |  |
| < 4.52 | < 4.52 | N#Cc1c[nH]c2nc(N)nc(-c3ccccc3CO)c12 |  |
| < 4.52 | < 4.52 | N#Cc1c[nH]c2nc(N)nc(-c3cccc(C(N)=O)c3)c12 |  |
| 5.00 | < 4.52 | N#Cc1c[nH]c2nc(N)nc(-c3ccc(F)cc3)c12 |  |
| 5.54 | 6.21 | Nc1nc(-c2ccc(S(N)(=O)=O)cc2)c2cc[nH]c2n1 |  |
| 5.62 | 6.52 | CS(=O)(=O)c1ccc(-c2nc(N)nc3[nH]cc(C#N)c23)cc1 |  |
| 5.00 | < 4.52 | N#Cc1c[nH]c2nc(N)nc(Nc3ccc(S(N)(=O)=O)cc3)c12 |  |
| 4.82 | < 4.52 | N#Cc1c[nH]c2nc(N)nc(-c3ccccc3O)c12 |  |
| < 4.52 | < 4.52 | N#Cc1c[nH]c2nc(N)nc(-c3ccccc3S(N)(=O)=O)c12 |  |

| Compound | pKi [5] | pKi [7] | further results |
| --- | --- | --- | --- |
| N#Cc1c[nH]c2nc(N)nc(N(CCO)C3CCCCC3)c12 | < 4.52 | < 4.52 |  |
